Laboratory results: ChEMBL document CHEMBL1139866, “Synthesis and antimalarial property of orally active phenoxazinium salts” (J Med Chem, 2007)
Several values for one entry are separate records, joined by “and”; a condition that tells them apart may be missing. Identical values can stand only once.

Columns and labels:
Mus musculus [1] = experiment: Effect on survival of Plasmodium berghei NK65 infected ICR mice (Mus musculus) assessed as mean survival days at 5 mg/kg, intraperitoneal after 4 days; format: functional
Outline: (§1)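 Peters' four-day suppressive test in groups of five ICR mice infected with drug-sensitive P. berghei NK-65. Compound given ip once daily for 4 days. Day-4 parasitemia compared with untreated controls to give % suppression. Mice observed after the end of treatment to record mean survival days and the number alive on day 30.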

Plasmodium berghei [2] = experiment: Antimalarial activity against Plasmodium berghei NK65 infected ICR mice (Mus musculus) as reduced parasitaemia at 5 mg/kg intraperitoneal dose on day 4; format: functional; set-up: scale not given: the % may be the effect or the level left
Outline: (§2)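 Peters' four-day suppressive test with P. berghei NK-65 (drug-sensitive) in groups of five ICR mice, dosed intraperitoneally once daily for 4 days. Parasitemia on day 4 is compared with untreated infected controls to give % suppression. Survival is followed after treatment as mean survival days, observed up to day 30.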

Plasmodium falciparum = experiment: Antimalarial activity against chloroquine-resistant Plasmodium falciparum K1 after 48 hrs; format: functional, organism-based
[3] = Ratio of EC50 for rat L6 cells to EC50 for Plasmodium falciparum K1; format: functional
Outline: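 Selectivity index is the EC50 against rat skeletal myoblast L-6 cells divided by the in vitro EC50 against chloroquine-resistant P. falciparum K1, which was assayed by the Desjardins method.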

Plasmodium berghei [4] = experiment: Antimalarial activity against Plasmodium berghei NK65 infected ICR mice (Mus musculus) as reduced parasitaemia after 2.5 mg/kg intraperitoneal dose on day 4; format: functional; set-up: scale not given: the % may be the effect or the level left; outline: as §2
Mus musculus [5] = experiment: Effect on survival of Plasmodium berghei NK65 infected ICR mice (Mus musculus) assessed as mean survival days at 10 mg/kg, intraperitoneal after 4 days; format: functional; outline: as §1
Mus musculus [6] = experiment: Survival of Plasmodium berghei NK65 infected ICR mice (Mus musculus) at 20 mg/kg, intraperitoneal after 4 days; format: functional; outline: as §1
Mus musculus [7] = experiment: Effect on survival of Plasmodium berghei NK65 infected ICR mice (Mus musculus) assessed as mean survival days at 20 mg/kg, intraperitoneal after 4 days; format: functional; outline: as §1
Plasmodium berghei [8] = experiment: Antimalarial activity against Plasmodium berghei NK65 infected ICR mice (Mus musculus) as reduced parasitaemia on 10 mg/kg intraperitoneal dose on day 4; set-up: scale not given: the % may be the effect or the level left
Mus musculus [9] = experiment: Effect on survival of Plasmodium berghei NK65 infected ICR mice (Mus musculus) assessed as mean survival days at 2.5 mg/kg, intraperitoneal after 4 days; format: functional; outline: as §1
Plasmodium berghei [10] = experiment: Antimalarial activity against Plasmodium berghei NK65 infected ICR mice (Mus musculus) as reduced parasitaemia after 20 mg/kg intraperitoneal dose on day 4; format: functional; set-up: scale not given: the % may be the effect or the level left; outline: as §2
Mus musculus [11] = experiment: Effect on survival of Plasmodium berghei NK65 infected ICR mice (Mus musculus) assessed as mean survival days at 90 mg/kg/day, oral after 4 days
[12] = Half life in Wistar rat at 10 mg/kg, iv; format: ADME, organism-based; set-up: dose 10 mg/kg, route intravenous; details: in vivo
Outline: (§3)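 Preliminary pharmacokinetics in Wistar rats given 10 mg kg^-1 as a saline solution, either intravenously or orally. Values are the average of three animals. Half-life is determined for each route, and oral bioavailability is obtained by comparing the oral and intravenous routes.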

[13] = Oral bioavailability in Wistar rat at 10 mg/kg, po; format: ADME, organism-based; details: in vivo; outline: as §3
Plasmodium berghei [14] = experiment: Antimalarial activity against Plasmodium berghei NK65 infected ICR mice (Mus musculus) as reduced parasitaemia at 90 mg/kg/day oral dose after 4 days; set-up: scale not given: the % may be the effect or the level left
Mus musculus [15] = experiment: Effect on survival of Plasmodium berghei NK65 infected ICR mice (Mus musculus) assessed as mean survival days at 100 mg/kg/day, oral after 4 days
Plasmodium berghei [16] = experiment: Antimalarial activity against Plasmodium berghei NK65 infected ICR mice (Mus musculus) as reduced parasitaemia on day 4 after 1 day at 100 mg/kg/day oral dose; set-up: scale not given: the % may be the effect or the level left
Mus musculus [17] = experiment: Effect on survival of Plasmodium berghei NK65 infected ICR mice (Mus musculus) assessed as mean survival days at 12 times of 30 mg/kg/8hrs, oral
Plasmodium berghei [18] = experiment: Antimalarial activity against Plasmodium berghei NK65 infected ICR mice (Mus musculus) as reduced parasitaemia after 12 oral doses of 30 mg/kg/8hrs; set-up: scale not given: the % may be the effect or the level left
Mus musculus [19] = experiment: Effect on survival of Plasmodium berghei NK65 infected ICR mice (Mus musculus) assessed as mean survival days at 100 mg/kg/day, oral after 1 day
Plasmodium berghei [20] = experiment: Antimalarial activity against Plasmodium berghei NK65 infected ICR mice (Mus musculus) as reduced parasitaemia after 12 doses of 15 mg/kg/8hrs; format: functional; set-up: scale not given: the % may be the effect or the level left
Outline: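 Oral four-day suppressive test against P. berghei NK-65 in five ICR mice, using short-span dosing every 8 h for 12 doses in total. % parasitemia suppression on day 4 is calculated against untreated infected controls, and mean survival days and mice alive on day 30 are recorded.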

Plasmodium berghei [21] = experiment: Antimalarial activity against Plasmodium berghei NK65 infected ICR mice (Mus musculus) as reduced parasitaemia on 25 mg/kg/day oral dose after 4 days; set-up: scale not given: the % may be the effect or the level left
Mus musculus [22] = experiment: Effect on survival of Plasmodium berghei NK65 infected ICR mice (Mus musculus) assessed as mean survival days at 50 mg/kg/day, oral after 4 days
Plasmodium berghei [23] = experiment: Antimalarial activity against Plasmodium berghei NK65 infected ICR mice (Mus musculus) as reduced parasitaemia at 50 mg/kg/day oral dose after 4 days; set-up: scale not given: the % may be the effect or the level left
Rattus norvegicus [24] = experiment: AUC (0-480 mins) in Wistar rat at 10 mg/kg, iv; format: ADME, organism-based, Plasma; set-up: time < 8 hr, dose 10 mg/kg, route intravenous; details: in vivo, 8 h; outline: as §3
Rattus norvegicus [25] = experiment: AUC (0-480 mins) in Wistar rat at 10 mg/kg, po; format: ADME, organism-based, Plasma; set-up: time < 8 hr, dose 10 mg/kg, route oral; details: in vivo, 8 h; outline: as §3
Plasmodium berghei [26] = experiment: Antimalarial activity against Plasmodium berghei NK65 infected ICR mice (Mus musculus) as reduced parasitaemia at 100 mg/kg/day oral dose after 4 days; set-up: scale not given: the % may be the effect or the level left
[27] = Half life in Wistar rat at 10 mg/kg, po; format: ADME, organism-based; set-up: dose 10 mg/kg, route oral; details: in vivo; outline: as §3
Mus musculus [28] = experiment: Effect on survival of Plasmodium berghei NK65 infected ICR mice (Mus musculus) assessed as mean survival days at 25 mg/kg/day, oral after 4 days
Mus musculus [29] = experiment: Effect on survival of Plasmodium berghei NK65 infected ICR mice (Mus musculus) assessed as mean survival days at 12 times of 15 mg/kg/8hrs, oral
Mus musculus [30] = experiment: Effect on survival of Plasmodium berghei NK65 infected ICR mice (Mus musculus) assessed as mean survival days at 30 mg/kg, intraperitoneal after 4 days; format: functional; outline: as §1
Plasmodium berghei [31] = experiment: Antimalarial activity against Plasmodium berghei NK65 infected ICR mice (Mus musculus) as reduced parasitaemia at 30 mg/kg intraperitoneal dose on day 4; format: functional; set-up: scale not given: the % may be the effect or the level left; outline: as §1
[32] = Plasmodium falciparum, K1, 48 h

SMILES: CCN(C)c1ccc2nc3ccc(=[N+](C)C)cc-3oc2c1.[O-][Cl+3]([O-])([O-])[O-]
- Mean survival days (Mus musculus [1]): 6.7 days
- Activity (Plasmodium berghei [2]): 71.7%

SMILES: CN(C)c1ccc2nc3ccc(=[N+](C)C)cc-3oc2c1.[Cl-].[Cl][Zn][Cl]
- EC50 (Plasmodium falciparum; [32]): 12.6 nM
- Mean survival days (Mus musculus [1]): 5.6 days
- Activity (Plasmodium berghei [2]): 17.1%
- Ratio [3]: 700

SMILES: CCN(CC)c1ccc2nc3ccc(=[N+](C)C)cc-3oc2c1.[Cl-]
- Activity (Plasmodium berghei [4]): 58.7%
- Mean survival days (Mus musculus [5]): 13 days
- Mean survival days (Mus musculus [1]): 10 days
- Activity (Mus musculus [6]): 40%
- Mean survival days (Mus musculus [7]): >17 days
- Activity (Plasmodium berghei [2]): 85.3%
- Activity (Plasmodium berghei [8]): 99.9%
- Mean survival days (Mus musculus [9]): 7.8 days
- Activity (Plasmodium berghei [10]): 100%

SMILES: CN(C)c1ccc2nc3ccc(=[N+](C)C)cc-3oc2c1.[O-][Cl+3]([O-])([O-])[O-]
- Mean survival days (Mus musculus [1]): 6.7 days
- Activity (Plasmodium berghei [2]): 45.9%

SMILES: CCN(CC)c1ccc2nc3ccc(=[N+](C)C)cc-3oc2c1.[O-][Cl+3]([O-])([O-])[O-]
- Mean survival days (Mus musculus [1]): 9.4 days
- Activity (Plasmodium berghei [2]): 77%

SMILES: CN(C)c1cc(O)c2nc3ccc(=[N+](C)C)cc-3oc2c1.[Cl-]
- Mean survival days (Mus musculus [1]): 5.3 days
- Activity (Plasmodium berghei [2]): 4.2%

SMILES: CCN(CC)c1ccc2nc3ccc(N(CC)CC)cc3[o+]c2c1.[Cl-]
- Mean survival days (Mus musculus [11]): >24 days
- half-life [12]: 5.8 min
- Activity (Plasmodium berghei [4]): 30.5%
- EC50 (Plasmodium falciparum): 2.8 nM
- EC50 (Plasmodium falciparum; [32]): 4.7 nM
- bioavailability [13]: 96.3%
- Mean survival days (Mus musculus [5]): >11 days
- Activity (Plasmodium berghei [14]): 100%
- Mean survival days (Mus musculus [7]): >14 days
- Mean survival days (Mus musculus [15]): >28 days
- Activity (Plasmodium berghei [16]): 100%
- Activity (Plasmodium berghei [2]; 5 mg/kg): 80.6% and 46.3%
- Mean survival days (Mus musculus [17]): >13 days
- Activity (Plasmodium berghei [18]): 100%
- Mean survival days (Mus musculus [19]): 13 days
- Activity (Plasmodium berghei [20]): 100%
- Activity (Plasmodium berghei [21]): 82.3%
- Mean survival days (Mus musculus [22]): 14 days
- Activity (Plasmodium berghei [23]): 98.6%
- Activity (Plasmodium berghei [8]): 80.4%
- AUC (Rattus norvegicus [24]): 717 ng·h/mL
- Ratio [3]: 830 and 2400
- AUC (Rattus norvegicus [25]): 690 ng·h/mL
- Activity (Plasmodium berghei [26]): 100%
- half-life [27]: 59.2 min
- Mean survival days (Mus musculus [28]): 7.6 days
- Mean survival days (Mus musculus [29]): 14 days
- Activity (Plasmodium berghei [10]): 95.8%

SMILES: CCCCN(CCCC)c1ccc2nc3ccc(=[N+](CC)CC)cc-3oc2c1.[Cl-]
- EC50 (Plasmodium falciparum; [32]): 2.4 nM
- Mean survival days (Mus musculus [1]): 16 days
- Activity (Plasmodium berghei [2]): 83.1%
- Ratio [3]: 350

SMILES: CCCCN(CCCC)c1ccc2nc3ccc(=[N+](C)C)cc-3oc2c1.[O-][Cl+3]([O-])([O-])[O-]
- Mean survival days (Mus musculus [1]): 11.4 days
- Activity (Plasmodium berghei [2]): 90.3%

SMILES: CN1CCN(c2cc(OC(=O)C(C)(C)C)c3nc4ccc(=[N+](C)C)cc-4oc3c2)CC1.[Cl-]
- EC50 (Plasmodium falciparum; [32]): 270 nM
- Mean survival days (Mus musculus [1]): 5.4 days
- Activity (Plasmodium berghei [2]): 19.9%
- Ratio [3]: 160

SMILES: CN1CCN(c2cc(O)c3nc4ccc(=[N+](C)C)cc-4oc3c2)CC1.[Cl-]
- EC50 (Plasmodium falciparum; [32]): 200 nM
- Mean survival days (Mus musculus [1]): 5.3 days
- Activity (Plasmodium berghei [2]): 17.4%
- Ratio [3]: 440

SMILES: C[N+](C)=c1ccc2nc3ccc(N4CCNCC4)cc3oc-2c1.[Cl-]
- Mean survival days (Mus musculus [30]): 16.4 days
- EC50 (Plasmodium falciparum; [32]): 28 nM
- Mean survival days (Mus musculus [5]): 7.4 days
- Mean survival days (Mus musculus [1]): 6 days
- Mean survival days (Mus musculus [7]): 17.6 days
- Mean survival days (Mus musculus [15]): 17 days
- Activity (Plasmodium berghei [2]): 54.8%
- Activity (Plasmodium berghei [31]): 100%
- Activity (Plasmodium berghei [8]): 78.5%
- Ratio [3]: 2300
- Activity (Plasmodium berghei [26]): 100%
- Activity (Plasmodium berghei [10]): 98.1%

SMILES: CCN(CC)CCCC(C)Nc1ccnc2cc(Cl)ccc12 (centres undefined) [CHLOROQUINE]
- EC50 (Plasmodium falciparum; [32]): 1500 nM
- Mean survival days (Mus musculus [5]): 22.7 days
- Activity (Plasmodium berghei [8]): 90.6%
- Ratio [3]: 32
